ChEMBL document CHEMBL1142298, “Synthesis and dopamine receptor affinities of N-alkyl-11-hydroxy-2-methoxynoraporphines: N-alkyl substituents determine D1 versus D2 receptor selectivity” (J Med Chem, 2008)

target: D(1A) dopamine receptor (Rattus norvegicus, UniProt P18901); test: Displacement of [3H]SCH-23390 from dopamine D1 receptor in rat striatum
In short: (§1)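 Competitive radioligand binding on membrane homogenates prepared from rat striatum tissue, following a previously published procedure.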

Chain of D(1A) dopamine receptor (P18901 whole entry): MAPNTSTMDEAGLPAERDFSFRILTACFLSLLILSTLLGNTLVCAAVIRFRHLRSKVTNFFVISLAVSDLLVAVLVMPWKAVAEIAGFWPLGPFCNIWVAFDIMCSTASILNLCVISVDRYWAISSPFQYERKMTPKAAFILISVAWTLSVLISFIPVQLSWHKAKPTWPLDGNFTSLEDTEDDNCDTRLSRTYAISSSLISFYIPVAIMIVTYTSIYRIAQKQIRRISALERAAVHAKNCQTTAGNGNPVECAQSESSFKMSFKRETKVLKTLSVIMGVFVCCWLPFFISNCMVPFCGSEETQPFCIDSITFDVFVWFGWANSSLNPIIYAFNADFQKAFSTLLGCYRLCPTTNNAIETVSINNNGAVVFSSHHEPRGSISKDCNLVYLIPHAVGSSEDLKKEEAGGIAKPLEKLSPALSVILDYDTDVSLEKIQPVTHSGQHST

SMILES	Ki
CN1CCc2cccc3c2[C@H]1Cc1cccc(O)c1-3	26.5 nM
COc1cc2c3c(c1)-c1c(O)cccc1C[C@H]3N(C)CC2	46 nM
CCCN1CCc2cc(OC)cc3c2[C@H]1Cc1ccc(O)c(O)c1-3	6450 nM
CCN1CCc2cc(OC)cc3c2[C@H]1Cc1cccc(O)c1-3	130 nM
CCCCN1CCc2cc(OC)cc3c2[C@H]1Cc1cccc(O)c1-3	> 10000 nM
COc1cc2c3c(c1)-c1c(ccc(O)c1O)C[C@H]3N(C)CC2	> 10000 nM

target: D(2) dopamine receptor (Rattus norvegicus, UniProt P61169); test: Displacement of [3H]neomonapride from dopamine D2 receptor in rat striatum; in short: as §1
Sequence (P61169 whole entry): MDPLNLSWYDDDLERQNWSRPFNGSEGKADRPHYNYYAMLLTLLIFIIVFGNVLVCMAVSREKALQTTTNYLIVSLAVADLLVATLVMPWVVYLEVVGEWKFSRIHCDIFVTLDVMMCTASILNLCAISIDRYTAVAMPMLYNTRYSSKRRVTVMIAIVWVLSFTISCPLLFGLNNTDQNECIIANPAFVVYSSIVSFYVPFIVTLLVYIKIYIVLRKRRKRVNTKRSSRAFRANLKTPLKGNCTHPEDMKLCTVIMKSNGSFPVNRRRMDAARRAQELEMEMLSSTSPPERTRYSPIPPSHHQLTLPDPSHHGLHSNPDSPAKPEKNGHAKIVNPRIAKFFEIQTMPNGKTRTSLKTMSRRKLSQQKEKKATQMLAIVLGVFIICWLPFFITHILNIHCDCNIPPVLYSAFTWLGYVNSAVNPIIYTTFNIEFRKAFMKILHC

SMILES	Ki
CN1CCc2cccc3c2[C@H]1Cc1cccc(O)c1-3	108 nM
COc1cc2c3c(c1)-c1c(O)cccc1C[C@H]3N(C)CC2	235 nM
CCCN1CCc2cc(OC)cc3c2[C@H]1Cc1ccc(O)c(O)c1-3	1.3 nM
CCN1CCc2cc(OC)cc3c2[C@H]1Cc1cccc(O)c1-3	28 nM
CCCCN1CCc2cc(OC)cc3c2[C@H]1Cc1cccc(O)c1-3	> 10000 nM
COc1cc2c3c(c1)-c1c(ccc(O)c1O)C[C@H]3N(C)CC2	3.5 nM

species: Rattus norvegicus; test: Selectivity ratio of rat dopamine D2 receptor to rat dopamine D1 receptor

SMILES	Ratio Ki
CN1CCc2cccc3c2[C@H]1Cc1cccc(O)c1-3	0.24
COc1cc2c3c(c1)-c1c(O)cccc1C[C@H]3N(C)CC2	0.19
CCCN1CCc2cc(OC)cc3c2[C@H]1Cc1ccc(O)c(O)c1-3	4860
CCN1CCc2cc(OC)cc3c2[C@H]1Cc1cccc(O)c1-3	4.6
COc1cc2c3c(c1)-c1c(ccc(O)c1O)C[C@H]3N(C)CC2	> 2860
